These results are taken from ChEMBL document CHEMBL1134956, “Relating the structure, activity, and physical properties of ultrashort-acting benzodiazepine receptor agonists” (Bioorg Med Chem Lett, 2002).

For data set [1], the system named is Rattus norvegicus. The data set is described as follows: Compound was tested for its total (rat) loss-of-righting reflex LORR recovery time at a dose of 50 mg/kg. The class given is functional, organism-based. Also on record: dose 50 mg/kg. In outline:
(§1)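 Rat loss-of-righting-reflex test, after the method of ref 14. The compound is given as a bolus injection in 50% PEG/25% EtOH/25% saline. Initial and total recovery times are recorded in min.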

Data set [2] has as its system Rattus norvegicus. The data set can be described thus: Compound was tested for its initial (rat) loss-of-righting reflex LORR recovery time at a dose of 50 mg/kg. The format is functional, organism-based. Details: dose 50 mg/kg. In outline: as §1
The nature of data set [3]: Selectivity by the ratio of binding affinity of acid to the binding affinity of its ester.
Data set [4] in a line: Aqueous solubility at pH 3 was determined. The format is physicochemical. In outline:
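Solubility of a saturated sample at pH 3, read by visual inspection or UV assay. The pH 3 value was cross-checked against solubility at other pH values and spectrophotometric pKa values.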

Data set [5] in a line: Binding affinity against rat benzodiazepine (BZD) receptor.
The test system of data set [6] is Rattus norvegicus. The data set is described as follows: Compound was tested for its initial (rat) loss-of-righting reflex LORR recovery time at a dose of 25 mg/kg. The class given is functional, organism-based. Details: dose 25 mg/kg; unit not given here. In outline:
as §1

The test system of data set [7] is Rattus norvegicus. The data set is described as follows: Compound was tested for its total (rat) loss-of-righting reflex LORR recovery time at a dose of 25 mg/kg. The class given is functional, organism-based. Details: dose 25 mg/kg; unit not given here. In outline:
as §1

The subject of data set [8] is Rattus norvegicus. The data set is described as follows: Compound was tested for its total (rat) loss-of-righting reflex LORR recovery time at a dose of 30 mg/kg. The format is functional, organism-based. Details: dose 30 mg/kg.
The subject of data set [9] is Rattus norvegicus. The data set can be described thus: Compound was tested for its initial (rat) loss-of-righting reflex LORR recovery time at a dose of 30 mg/kg. Details: dose 30 mg/kg. The format is functional, organism-based. An outline of the steps:
as §1

Molecules are shown by their SMILES. Values after ≈ are worked out from the molar mass of the structure shown.

With `COC(=O)CC[C@@H]1N=C(c2ccccn2)c2cc(Cl)ccc2NC1=O`, the Recovery time in data set [1] is 16 mg/kg; in data set [2] it was 9 mg/kg. The Selectivity in [3] is 46. In data set [4], this compound gave a solubility of 1000 µg/mL (≈ 2.79 mM). For the same compound, the Ki in [5] came to 139 nM.
On to `COC(=O)CC[C@@H]1N=C(c2ccccn2)c2cc(Cl)ccc2-n2c(C)cnc21`, for which the values for the Recovery time in [6] and in data set [7] were 9 and 11, respectively. Moreover, the Selectivity in [3] was determined as 147. For the same compound, the solubility in data set [4] was 13000 µg/mL (≈ 32.9 mM). Besides, in data set [5], the affinity corresponds to a Ki of 98 nM.
Take `CNC1=Nc2ccc(Cl)cc2C(c2ccccc2)=[N+]([O-])C1` [CHLORDIAZEPOXIDE]: affinity in [5] was put at a Ki of 438 nM.
On to `COC(=O)CC[C@@H]1N=C(c2ccccc2F)c2cc(Cl)ccc2-n2c1cnc2C`, for which the Recovery time in data set [6] is 20; in data set [7] it was 24. The Selectivity in data set [3] was 226. This compound also returned a Ki in data set [5] of 11 nM.
`CNC1=Nc2ccc(Cl)cc2C(c2ccccc2F)=N[C@H]1CCC(=O)OC`: the figures for the Recovery time in data set [6] and in data set [7] were 15 and 22, respectively. Also, in data set [3], the Selectivity stood at 156. In addition, the solubility in [4] was found to be 13000 µg/mL (≈ 33.5 mM). The compound also had a Ki in data set [5] of 96 nM.
Consider `COC(=O)CC[C@@H]1N=C(c2ccccn2)c2cc(Cl)ccc2-n2ccnc21`, for which the Recovery time in data set [6] was 7; in data set [7], 10. Also, the Selectivity in [3] is 176. The compound also had a Ki in [5] of 79 nM.
`COC(=O)CC[C@@H]1N=C(c2ccccc2F)c2cc(Cl)ccc2N=C1NCCO` had a Ki in data set [5] of 303 nM.
On the same count and under the same terms, with `COC(=O)CC[C@@H]1N=C(c2ccccc2F)c2cc(Cl)ccc2N=C1NCc1ccncc1` the figure was 1230 nM.
As to `COC(=O)CC[C@@H]1N=C(c2ccccn2)c2cc(Cl)ccc2-n2cc(C)nc21`, the Recovery time is 13 in data set [6] and 15 in data set [7]. The Selectivity in data set [3] was 156. For the same compound, the concentration in solution in [4] (solubility) was 2000 µg/mL (≈ 5.07 mM). The compound also had a Ki in data set [5] of 60 nM.
The compound `COC(=O)CC[C@@H]1N=C(c2ccccc2F)c2cc(Cl)ccc2N=C1NCC(C)C` displayed a Ki in [5] of 1010 nM.
`CCNC1=Nc2ccc(Cl)cc2C(c2ccccc2F)=N[C@H]1CCC(=O)OC` showed a Ki in [5] of 146 nM.
Take `COC(=O)CC[C@@H]1N=C(c2ccccc2F)c2cc(Cl)ccc2NC1=O`: the values for the Recovery time in data set [6] and in data set [7] were 9 and 24, respectively. The Selectivity in data set [3] amounted to 984. Also, in data set [4], the solubility was below 3000 µg/mL. In addition, the affinity in data set [5] corresponds to a Ki of 7 nM.
Turning to `COC(=O)CC[C@@H]1N=C(c2ccccc2F)c2cc(Cl)ccc2N=C1NCCc1c[nH]cn1`, affinity in data set [5] was put at a Ki of 208 nM.
On the same count and under the same terms, the same measure for `COC(=O)CC[C@@H]1N=C(c2ccccc2F)c2cc(Cl)ccc2N=C1NCc1ccccc1`: 875 nM.
Take `COC(=O)CC[C@H]1N=C(c2ccccc2F)c2cc(Cl)ccc2-n2c1cnc2C`: the Selectivity in [3] is 28. The Ki in data set [5] came to 3570 nM.
For the compound `COC(=O)CC[C@@H]1N=C(c2ccccc2F)c2cc(Cl)ccc2-n2c(C)cnc21`, the figures for the Recovery time in data set [6] and in [7] were 23 and 33, respectively. For the same compound, the Selectivity in data set [3] is 74. Besides, in data set [4], the solubility is below 1000 µg/mL. Besides, the affinity in data set [5] corresponds to a Ki of 8 nM.
For `COC(=O)CC[C@@H]1N=C(c2ccccn2)c2cc(Cl)ccc2-n2c1nc(C)c2C`, in [3], the Selectivity is 40. In addition, the Ki in [5] worked out at 130 nM.
Take `COC(=O)CC[C@@H]1N=C(c2ccccc2F)c2cc(Cl)ccc2-n2cc(C)nc21`: the Recovery time in [6] worked out at 6; in [7] it was 21. Besides, in data set [3], the Selectivity is 156. For the same compound, affinity in [5] was put at a Ki of 7 nM.
Consider `COC(=O)CC[C@@H]1N=C(c2ccccc2F)c2cc(Cl)ccc2N=C1NCCc1ccncc1`, for which, in data set [5], affinity was put at a Ki of 792 nM.
In the case of `COC(=O)CC[C@@H]1N=C(c2ccccc2F)c2cc(Cl)ccc2-n2ccnc21`, the Recovery time amounted to 17 in data set [6] and 23 in [7]. Further, the Selectivity in data set [3] was found to be 64. Further, in [5], affinity was put at a Ki of 7 nM.
Turning to `Cc1ncc2n1-c1ccc(Cl)cc1C(c1ccccc1F)=NC2` [MIDAZOLAM], the results for the Recovery time in data set [8] and in [9] were 121 mg/kg and 23 mg/kg, respectively. For the same compound, the solubility in data set [4] was at least 8000 µg/mL. The compound also registered a Ki in data set [5] of 2 nM.

The term solubility denotes the concentration that dissolves in the medium under given conditions. Broadly, the Ki is a measure of affinity in units of concentration, obtained from inhibition or displacement.
